How the values were obtained:
[1] = molecular target: Platelet-derived growth factor receptor (Homo sapiens, UniProt P09619+P16234); experiment: Concentration required for 50% inhibition against autophosphorylation of Platelet-derived growth factor receptor beta in intact cells using a two site ELISA; type: cell-based
[2] = Lipophilicity was reported; type: physicochemical; settings: octanol/water
[3] = Plasma concentration was determined after 8 hr at a dose 30 mg/kg administered orally to rat-13; type: ADME, organism-based; set-up: dose 30 mg/kg, route oral; settings: po
Summary of the method: (§1)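 Sprague-Dawley rats, n=2 per compound, dosed orally at 30 mg/kg. Plasma drug concentration measured 1 and 8 h after dosing.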

[4] = Solubility in aqueous phosphate buffer (pH 7.4) at 20c was determined; type: physicochemical
[5] = pharmacokinetic parameter was evaluated after oral administration of 30 mg/kg to rat; type: ADME, organism-based; set-up: dose 30 mg/kg, route oral; settings: in vivo
Summary of the method: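 Sprague-Dawley rats, n=3, dosed orally at 30 mg/kg. Plasma drug concentrations were followed to derive Tmax (h), Cmax (µg/mL), T1/2 (h) and AUC0-∞ (µg h/mL).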

[6] = Plasma concentration was determined after 1 hr at a dose 30 mg/kg administered orally to rat-13; type: ADME, organism-based; set-up: dose 30 mg/kg, route oral; settings: po; summary of the method: as §1
[7] = Plasma concentration was determined after 1 hr at a dose 30 mg/kg administered orally to rat-14; type: ADME, organism-based; set-up: dose 30 mg/kg, route oral; settings: po; summary of the method: as §1
[8] = Plasma concentration was determined after 8 hr at a dose 30 mg/kg administered orally to rat-14; type: ADME, organism-based; set-up: dose 30 mg/kg, route oral; settings: po; summary of the method: as §1
[9] = molecular target: T1, Receptor-type tyrosine-protein kinase FLT3 (Homo sapiens, UniProt P36888); experiment: Inhibition of Flt3 autophosphorylation
T1 sequence (P36888 whole entry): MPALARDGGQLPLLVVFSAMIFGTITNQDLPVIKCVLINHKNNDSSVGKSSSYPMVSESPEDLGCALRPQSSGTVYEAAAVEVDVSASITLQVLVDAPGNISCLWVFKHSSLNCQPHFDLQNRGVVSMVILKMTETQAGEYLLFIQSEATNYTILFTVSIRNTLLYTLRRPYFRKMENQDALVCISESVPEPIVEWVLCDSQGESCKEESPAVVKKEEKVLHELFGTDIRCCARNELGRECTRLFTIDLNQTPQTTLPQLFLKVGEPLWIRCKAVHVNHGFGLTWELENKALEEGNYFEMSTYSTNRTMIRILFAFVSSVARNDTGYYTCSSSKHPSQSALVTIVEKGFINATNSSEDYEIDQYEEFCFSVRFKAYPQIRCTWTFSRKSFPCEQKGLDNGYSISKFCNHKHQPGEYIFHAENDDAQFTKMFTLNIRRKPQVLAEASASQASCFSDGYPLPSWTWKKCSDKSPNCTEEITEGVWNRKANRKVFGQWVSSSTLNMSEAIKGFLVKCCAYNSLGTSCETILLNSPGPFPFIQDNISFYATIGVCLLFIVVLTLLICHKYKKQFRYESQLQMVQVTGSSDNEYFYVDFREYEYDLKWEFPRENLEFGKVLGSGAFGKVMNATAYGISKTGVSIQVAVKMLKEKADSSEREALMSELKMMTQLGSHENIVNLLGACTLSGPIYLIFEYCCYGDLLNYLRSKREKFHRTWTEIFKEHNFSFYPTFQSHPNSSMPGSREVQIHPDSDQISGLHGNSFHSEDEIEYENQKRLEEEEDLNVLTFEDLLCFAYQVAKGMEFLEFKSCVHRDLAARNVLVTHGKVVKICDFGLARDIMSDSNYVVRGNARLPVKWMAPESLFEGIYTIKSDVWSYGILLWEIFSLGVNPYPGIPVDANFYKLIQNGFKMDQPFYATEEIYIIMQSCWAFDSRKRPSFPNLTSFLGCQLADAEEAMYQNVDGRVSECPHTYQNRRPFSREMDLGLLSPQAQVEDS

Protein kinase C (PKC) = experiment: Inhibition of Protein kinase C; type: protein assay
Summary of the method: (§2)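 Substrate phosphorylation measured in an in vitro assay with purified enzyme; IC50 values in µmol/L.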

[10] = molecular target: Fibroblast growth factor receptor (Homo sapiens, UniProt P22607+P11362+P22455+P21802); experiment: Inhibition of Fibroblast growth factor receptor autophosphorylation; type: protein assay
[11] = molecular target: Mast/stem cell growth factor receptor Kit (Homo sapiens, UniProt P10721); experiment: Inhibition of Mast/stem cell growth factor receptor (c-kit) autophosphorylation
Sequence of Mast/stem cell growth factor receptor Kit (P10721 whole entry): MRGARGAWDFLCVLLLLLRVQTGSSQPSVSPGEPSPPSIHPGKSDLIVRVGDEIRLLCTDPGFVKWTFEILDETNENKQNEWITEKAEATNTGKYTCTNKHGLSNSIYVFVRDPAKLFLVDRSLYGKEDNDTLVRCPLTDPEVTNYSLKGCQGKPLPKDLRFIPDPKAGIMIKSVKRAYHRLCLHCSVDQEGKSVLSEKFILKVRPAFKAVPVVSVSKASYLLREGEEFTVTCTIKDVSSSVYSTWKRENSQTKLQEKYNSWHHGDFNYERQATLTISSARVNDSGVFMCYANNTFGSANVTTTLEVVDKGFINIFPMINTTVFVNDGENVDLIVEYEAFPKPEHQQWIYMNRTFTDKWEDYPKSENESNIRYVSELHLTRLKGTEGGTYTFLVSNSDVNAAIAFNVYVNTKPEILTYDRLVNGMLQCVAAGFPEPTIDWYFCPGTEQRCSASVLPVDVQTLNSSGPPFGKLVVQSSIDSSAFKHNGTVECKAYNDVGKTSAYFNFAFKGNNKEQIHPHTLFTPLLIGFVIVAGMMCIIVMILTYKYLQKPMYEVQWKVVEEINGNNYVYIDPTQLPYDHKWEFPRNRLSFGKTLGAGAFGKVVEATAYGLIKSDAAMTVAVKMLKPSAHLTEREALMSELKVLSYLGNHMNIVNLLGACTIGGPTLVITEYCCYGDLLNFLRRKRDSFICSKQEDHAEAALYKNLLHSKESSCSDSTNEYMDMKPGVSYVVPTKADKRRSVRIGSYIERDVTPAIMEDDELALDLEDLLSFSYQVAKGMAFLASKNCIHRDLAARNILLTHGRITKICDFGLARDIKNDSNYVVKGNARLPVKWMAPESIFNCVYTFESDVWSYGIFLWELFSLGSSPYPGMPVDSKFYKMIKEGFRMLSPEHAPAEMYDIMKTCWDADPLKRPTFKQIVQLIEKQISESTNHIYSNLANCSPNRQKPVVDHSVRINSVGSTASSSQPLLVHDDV

[12] = molecular target: cAMP-dependent protein kinase (PKA) (Homo sapiens, UniProt P22694+P17612+P22612); experiment: Inhibition of Protein kinase A (PKA); type: protein assay; summary of the method: as §2
[13] = Plasma concentration was determined after 1 hr at a dose 30 mg/kg administered orally to rat-2; type: ADME, organism-based; set-up: dose 30 mg/kg, route oral; settings: po; summary of the method: as §1
[14] = Plasma concentration was determined after 1 hr at a dose 30 mg/kg administered orally to rat-1; type: ADME, organism-based; set-up: dose 30 mg/kg, route oral; settings: po; summary of the method: as §1
[15] = Plasma concentration was determined after 8 hr at a dose 30 mg/kg administered orally to rat-1; type: ADME, organism-based; set-up: dose 30 mg/kg, route oral; settings: po; summary of the method: as §1
[16] = Plasma concentration was determined after 8 hr at a dose 30 mg/kg administered orally to rat-2; type: ADME, organism-based; set-up: dose 30 mg/kg, route oral; settings: po; summary of the method: as §1

SMILES	IC50 [1] [nM]	other results
COc1cc2ncnc(N3CCN(C(=S)Nc4cccnc4)CC3)c2cc1OC	410	–
COc1cc2ncnc(N3CCN(C(=O)Nc4ccccn4)CC3)c2cc1OC	> 10000	–
COc1cc2ncnc(N3CCN(C(=S)N(C)Cc4ccccc4)CC3)c2cc1OC	> 30000	–
COc1cc2ncnc(N3CCN(C(=NC#N)NCc4ccccc4Cl)CC3)c2cc1OC	> 30000	–
COc1cc2ncnc(N3CCN(C(=O)NCc4ccc5c(c4)OCO5)CC3)c2cc1OC	1870	–
COc1cc2ncnc(N3CCN(C(=O)NCc4ccc(Br)cc4)CC3)c2cc1OC	740	–
COc1cc2ncnc(N3CCN(C(=O)NCCc4ccc(Cl)cc4)CC3)c2cc1OC	5840	–
COc1cc2ncnc(N3CCN(C(=S)N[C@@H](C)c4ccccc4)CC3)c2cc1OC	540	–
COc1cc2ncnc(N3CCN(C(=O)NCc4ccc(C)cc4)CC3)c2cc1OC	2940	–
COc1cc2ncnc(N3CCN(C(=O)NCC(=O)c4ccc(Br)cc4)CC3)c2cc1OC	140	–
COc1cc2ncnc(N3CCN(C(=O)Nc4ccc([N+](=O)[O-])cc4)CC3)c2cc1OC	–	logD [2]: 3.22
COc1cc2ncnc(N3CCN(/C(=C/[N+](=O)[O-])NCc4ccc5c(c4)OCO5)CC3)c2cc1OC	> 30000	–
COc1cc2ncnc(N3CCN(/C(S)=N\CC4CCCO4)CC3)c2cc1OC (stereo not given)	> 30000	–
COc1cc2ncnc(N3CCN(C(=S)Nc4ccncc4)CC3)c2cc1OC	980	–
COc1cc2ncnc(N3CCN(/C(S)=N\Cc4cccnc4)CC3)c2cc1OC.Cl.Cl	280	concentration at 8 h [3]: < 100 ng/mL; solubility [4]: 2.2 µg/mL; AUC [5]: 9840 ng·h/mL; Cmax [5]: 6980 ng/mL; Tmax [5]: 0.67 h; half-life [5]: 2.11 h; concentration at 1 h [6]: 2600 ng/mL; concentration at 1 h [7]: 2600 ng/mL; logD [2]: 2.49; concentration at 8 h [8]: < 100 ng/mL
COc1cc2ncnc(N3CCN(C(=NC#N)NCc4ccc(Cl)cc4)CC3)c2cc1OC	960	–
COc1cc2ncnc(N3CCN(C(=O)NCc4ccc(F)cc4)CC3)c2cc1OC	9590	–
COc1cc2ncnc(N3CCN(C(=S)NCc4ccc(C(C)(C)C)cc4)CC3)c2cc1OC	160	–
COc1cc2ncnc(N3CCN(C(=O)Nc4ccc(C(C)(C)C)cc4)CC3)c2cc1OC	30	–

SMILES	IC50 [1] [nM]	other results
COc1cc2ncnc(N3CCN(C(=S)N[C@H](C)c4ccccc4)CC3)c2cc1OC	> 30000	–
COc1cc2ncnc(N3CCN(C(=S)Nc4ccc(Cl)cc4)CC3)c2cc1OC	790	–
COc1cc2ncnc(N3CCN(C(=O)Oc4ccc([N+](=O)[O-])cc4)CC3)c2cc1OC	> 30000	–
COc1cc2ncnc(N3CCN(C(=O)Nc4cccnc4)CC3)c2cc1OC	> 30000	–
COc1cc2ncnc(N3CCN(C(=S)Nc4cncc(Cl)c4)CC3)c2cc1OC	550	–
COc1cc2ncnc(N3CCN(C(=O)NCc4ccc(Cl)cc4)CC3)c2cc1OC	1270	–
COc1cc2ncnc(N3CCN(C(=O)Nc4cncc(Cl)c4)CC3)c2cc1OC	8230	–
COc1cc2ncnc(N3CCN(C(=O)Nc4ccsc4)CC3)c2cc1OC.Cl	–	IC50 [9]: 7020 nM; IC50 (Protein kinase C (PKC)): > 30 uM l-1; IC50 [10]: > 30 uM l-1; IC50 [11]: 800 nM; IC50 [12]: > 30 uM l-1
COc1cc2ncnc(N3CCN(C(=S)NCc4ccc(C(C)C)cc4)CC3)c2cc1OC	200	–
COc1cc2ncnc(N3CCN(C(=O)NCc4ccc(C(C)C)cc4)CC3)c2cc1OC	550	–
COc1cc2ncnc(N3CCN(C(=S)NCC4(c5ccc(Cl)cc5)CC4)CC3)c2cc1OC	> 30000	–
COc1cc2ncnc(N3CCN(C(=S)NCC4CCCCC4)CC3)c2cc1OC	> 10000	–
COc1cc2ncnc(N3CCN(C(=S)NCc4ccc(Br)cc4)CC3)c2cc1OC	30	–
COc1cc2ncnc(N3CCN(C(=S)NCc4ccccc4Cl)CC3)c2cc1OC	980	–
COc1cc2ncnc(N3CCN(C(NCc4ccc(Cl)cc4)=C(C#N)C#N)CC3)c2cc1OC	5240	–
COc1cc2ncnc(N3CCN(C(=S)NCCc4ccc(Cl)cc4)CC3)c2cc1OC	1090	–
COc1cc2ncnc(N3CCN(C(=S)NCCc4cccnc4)CC3)c2cc1OC	20100	–
COc1ccc(CNC(=S)N2CCN(c3ncnc4cc(OC)c(OC)cc34)CC2)cc1OC	2410	–
COc1cc2ncnc(N3CCN(C(=S)NCc4cccc(Cl)c4)CC3)c2cc1OC	230	–

SMILES	IC50 [1] [nM]	other results
COc1cc2ncnc(N3CCN(/C(S)=N\Cc4ccc(Oc5ccccc5)cc4)CC3)c2cc1OC	960	–
COc1cc2ncnc(N3CCN(C(=S)Nc4ccccn4)CC3)c2cc1OC	> 30000	–
COc1cc2ncnc(N3CC(C)N(C(=O)Nc4ccc(Oc5ccccc5)cc4)CC3C)c2cc1OC (stereo not given)	> 30000	–
COc1cc2ncnc(N3CCN(C(=S)NC(=O)c4ccc(Cl)cc4)CC3)c2cc1OC	> 30000	–
COc1cc2ncnc(N3CCN(C(=NC#N)NCc4ccc(C(C)C)cc4)CC3)c2cc1OC	1380	–
COc1cc2ncnc(N3CCN(C(=NC#N)NCc4ccc5c(c4)OCO5)CC3)c2cc1OC	190	–
COc1ccc(CNC(=O)N2CCN(c3ncnc4cc(OC)c(OC)cc34)CC2)cc1	3060	concentration at 1 h [13]: 11600 ng/mL; concentration at 1 h [14]: 7300 ng/mL; concentration at 8 h [15]: 1400 ng/mL; concentration at 8 h [16]: 1900 ng/mL
COc1cc2ncnc(N3CCN(C(=O)Nc4cccs4)CC3)c2cc1OC	410	–
COc1cc2ncnc(N3CCN(C(=S)NCc4ccc(C)cc4)CC3)c2cc1OC	30	–
COc1cc2ncnc(N3CCN(C(=O)N(C)c4ccc(Br)cc4)CC3)c2cc1OC	> 30000	–
COc1cc2ncnc(N3CCN(C(=O)Nc4ccncc4)CC3)c2cc1OC	14100	–
COc1cc2ncnc(N3CCN(C(=O)NCc4ccsc4)CC3)c2cc1OC	> 30000	–
COc1cc2ncnc(N3CCN(C(=NC#N)NCc4ccc(C)cc4)CC3)c2cc1OC	340	–
COc1cc2ncnc(N3CCN(C(=O)Nc4ccc(Br)cc4)CC3)c2cc1OC	530	–
COc1cc2ncnc(N3CCN(C(=O)NS(=O)(=O)c4ccc(Cl)cc4)CC3)c2cc1OC	> 30000	–
COc1cc2ncnc(N3CC(C)N(/C(S)=N\Cc4ccccc4)C(C)C3)c2cc1OC (stereo not given)	640	–
COc1cc2ncnc(N3CCN(C(=O)NCc4ccc(C(C)(C)C)cc4)CC3)c2cc1OC	110	–
COc1cc2ncnc(N3CCN(C(=NC#N)NCc4cccc(Cl)c4)CC3)c2cc1OC	23500	–
COc1cc2ncnc(N3CCN(C(=O)Nc4ccc(Oc5ccccc5)cc4)C(C)C3)c2cc1OC (stereo not given)	80	–

From ChEMBL document CHEMBL1136005 (J Med Chem, 2002)
